# Source: ChEMBL document CHEMBL1649441, “Potency and bactericidal activity of iclaprim against recent clinical gram-positive isolates” (2009)
# Tests used:
# Enterococcus faecium [1] = assay: Antibacterial activity against Enterococcus faecium assessed as inhibition of bacterial growth at 0.06 ug/ml by CLSI broth microdilution method; assay type: functional
# How it was run: (§1)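 Clinical isolates from skin/soft tissue, bloodstream and respiratory specimens were tested by broth microdilution per CLSI M7-A7 and M100-S18, with quality controls. Values are the number of isolates inhibited at each concentration, or MIC / percent susceptible. Highest concentration tested was 8 µg/ml for iclaprim and trimethoprim-sulfamethoxazole, and 64 µg/ml for trimethoprim.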
# Enterococcus faecium [2] = assay: Antibacterial activity against Enterococcus faecium assessed as inhibition of bacterial growth at 0.015 ug/ml by CLSI broth microdilution method; assay type: functional; how it was run: as §1
# Staphylococcus aureus [3] = assay: (§2) Antibacterial activity against Methicillin-sensitive Staphylococcus aureus assessed as inhibition of bacterial growth at […] by CLSI broth microdilution method; assay type: functional; set-up: Activity: scale not given: the % may be the effect or the level left
# [4] = system: Streptococcus sp. 'group A'; assay: Antibacterial activity against Beta-hemolytic Streptococcus group A assessed as inhibition of bacterial growth at 0.5 ug/ml by CLSI broth microdilution method; assay type: functional; how it was run: as §1
# Enterococcus faecalis [5] = assay: Antibacterial activity against Enterococcus faecalis assessed as inhibition of bacterial growth at 2 ug/ml by CLSI broth microdilution method; assay type: functional; how it was run: as §1
# Enterococcus faecalis [6] = assay: Antibacterial activity against Enterococcus faecalis by CLSI broth microdilution method; assay type: functional
# Staphylococcus aureus [7] = assay: Antibacterial activity against Methicillin-resistant Staphylococcus aureus assessed as inhibition of bacterial growth at 0.06 ug/ml by CLSI broth microdilution method; assay type: functional
# How it was run: (§3)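 Recent clinical isolates from skin/soft tissue, bloodstream and respiratory specimens. Tested by broth microdilution per CLSI M7-A7 and M100-S18, with the appropriate quality controls. The thymidine content of the test medium was assessed to rule out artifactual inhibition.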
# [8] = system: Streptococcus sp. 'group A'; assay: Antibacterial activity against Beta-hemolytic Streptococcus group A assessed as inhibition of bacterial growth at <= 0.008 ug/ml by CLSI broth microdilution method; assay type: functional; how it was run: as §1
# Staphylococcus aureus [9] = assay: Antibacterial activity against Methicillin-resistant Staphylococcus aureus assessed as inhibition of bacterial growth at 0.5 ug/ml by CLSI broth microdilution method; assay type: functional; how it was run: as §3
# Staphylococcus aureus [10] = assay: Antibacterial activity against Methicillin-resistant Staphylococcus aureus assessed as inhibition of bacterial growth at <= 0.008 ug/ml by CLSI broth microdilution method; assay type: functional; how it was run: as §3
# [11] = system: Streptococcus sp. 'group B'; assay: Antibacterial activity against Beta-hemolytic Streptococcus group B assessed as inhibition of bacterial growth at 0.015 ug/ml by CLSI broth microdilution method; assay type: functional; how it was run: as §1
# [12] = system: Streptococcus sp. 'group A'; assay: Antibacterial activity against Beta-hemolytic Streptococcus group A assessed as inhibition of bacterial growth at 0.06 ug/ml by CLSI broth microdilution method; assay type: functional; how it was run: as §1
# [13] = system: Streptococcus sp. 'group B'; assay: Antibacterial activity against Beta-hemolytic Streptococcus group B assessed as inhibition of bacterial growth at 2 ug/ml by CLSI broth microdilution method; assay type: functional; how it was run: as §1
# Staphylococcus aureus [14] = assay: Antibacterial activity against Methicillin-sensitive Staphylococcus aureus by CLSI broth microdilution method; assay type: functional
# Enterococcus faecalis [15] = assay: Antibacterial activity against Enterococcus faecalis assessed as inhibition of bacterial growth at 8 ug/ml by CLSI broth microdilution method; assay type: functional; how it was run: as §1
# [16] = system: Streptococcus sp. 'group B'; assay: Antibacterial activity against Beta-hemolytic Streptococcus group B assessed as inhibition of bacterial growth at <= 0.008 ug/ml by CLSI broth microdilution method; assay type: functional; how it was run: as §1
# Staphylococcus aureus [17] = assay: Antibacterial activity against Methicillin-resistant Staphylococcus aureus by CLSI broth microdilution method; assay type: functional
# Enterococcus faecium [18] = assay: Antibacterial activity against Enterococcus faecium assessed as inhibition of bacterial growth at <= 0.008 ug/ml by CLSI broth microdilution method; assay type: functional
# Staphylococcus aureus [19] = assay: Antibacterial activity against Methicillin-sensitive Staphylococcus aureus assessed as inhibition of bacterial growth at 1 ug/ml by CLSI broth microdilution method; assay type: functional
# Staphylococcus aureus [20] = assay: as §2; assay type: functional; set-up: Activity: scale not given: the % may be the effect or the level left; remark: listed apart in the source
# Enterococcus faecalis [21] = assay: Antibacterial activity against Enterococcus faecalis assessed as inhibition of bacterial growth at 0.015 ug/ml by CLSI broth microdilution method; assay type: functional; how it was run: as §1
# Enterococcus faecium [22] = assay: Antibacterial activity against Enterococcus faecium assessed as inhibition of bacterial growth at […] by CLSI broth microdilution method; assay type: functional
# [23] = system: Streptococcus sp. 'group B'; assay: Antibacterial activity against Beta-hemolytic Streptococcus group B assessed as inhibition of bacterial growth at […] by CLSI broth microdilution method; assay type: functional; further: tested at 0.25 µg/mL
# [24] = system: Streptococcus sp. 'group A'; assay: Antibacterial activity against Beta-hemolytic Streptococcus group A assessed as inhibition of bacterial growth at 2 ug/ml by CLSI broth microdilution method; assay type: functional; how it was run: as §1
# [25] = system: Streptococcus sp. 'group A'; assay: Antibacterial activity against Beta-hemolytic Streptococcus group A assessed as inhibition of bacterial growth at 0.015 ug/ml by CLSI broth microdilution method; assay type: functional; how it was run: as §1
# [26] = system: Streptococcus sp. 'group B'; assay: microbe, parasite or virus in culture; settings: read-out: INH
# Staphylococcus aureus [27] = assay: Antibacterial activity against Methicillin-resistant Staphylococcus aureus assessed as susceptible isolates by CLSI broth microdilution method; assay type: functional
# Enterococcus faecium [28] = assay: microbe, parasite or virus in culture; settings: read-out: INH
# Staphylococcus aureus [29] = assay: microbe, parasite or virus in culture; settings: read-out: INH
# Enterococcus faecalis [30] = assay: microbe, parasite or virus in culture; settings: read-out: INH
# Staphylococcus aureus [31] = assay: microbe, parasite or virus in culture; settings: read-out: INH; remark: listed apart in the source
# [32] = system: Streptococcus sp. 'group B'; assay: microbe, parasite or virus in culture; settings: read-out: INH; remark: listed apart in the source
# Staphylococcus aureus [33] = assay: Antibacterial activity against Methicillin-sensitive Staphylococcus aureus assessed as susceptible isolates by CLSI broth microdilution method; assay type: functional
# Enterococcus faecium [34] = assay: microbe, parasite or virus in culture; settings: read-out: INH; remark: listed apart in the source
# Staphylococcus aureus [35] = assay: microbe, parasite or virus in culture; settings: read-out: INH; remark: listed apart in the source
# Enterococcus faecalis [36] = assay: microbe, parasite or virus in culture; settings: read-out: INH; remark: listed apart in the source
# Enterococcus faecalis [37] = assay: microbe, parasite or virus in culture; settings: read-out: INH; remark: listed apart in the source
# [38] = system: Streptococcus sp. 'group A'; assay: microbe, parasite or virus in culture; settings: read-out: INH
# Staphylococcus aureus [39] = assay: microbe, parasite or virus in culture; settings: read-out: INH; remark: listed apart in the source
# [40] = system: Streptococcus sp. 'group A'; assay: microbe, parasite or virus in culture; settings: read-out: INH; remark: listed apart in the source
# [41] = system: Streptococcus sp. 'group A'; assay: microbe, parasite or virus in culture; settings: read-out: INH; remark: listed apart in the source
# Staphylococcus aureus [42] = assay: Antibacterial activity against Methicillin-resistant Staphylococcus aureus assessed as resistant isolates by CLSI broth microdilution method; assay type: functional
# Staphylococcus aureus [43] = assay: microbe, parasite or virus in culture; settings: read-out: INH; remark: listed apart in the source
# Enterococcus faecium [44] = assay: microbe, parasite or virus in culture; settings: read-out: INH; remark: listed apart in the source
# Staphylococcus aureus [45] = assay: Antibacterial activity against Methicillin-sensitive Staphylococcus aureus assessed as resistant isolates by CLSI broth microdilution method; assay type: functional
smiles,measurement,setting,value
COc1cc(Cc2cnc(N)nc2N)c2c(c1OC)OC(C1CC1)C=C2 (stereo not drawn),inhibition at 0.06 µg/mL,Enterococcus faecium [1],37.6%
same,inhibition at 0.015 µg/mL,Enterococcus faecium [2],36.3%
same,inhibition at […],Staphylococcus aureus [3]; Staphylococcus aureus,95.6%
same,inhibition at 0.5 µg/mL,[4],100%
same,inhibition at 2 µg/mL,Enterococcus faecalis [5],71.9%
same,MIC50,Enterococcus faecalis [6],0.015 µg/mL
same,MIC90,Enterococcus faecalis [6],4 µg/mL
same,inhibition at 0.06 µg/mL,Staphylococcus aureus [7],69.6%
same,inhibition (INH),[8],30.5%
same,inhibition at 0.5 µg/mL,Staphylococcus aureus [9],92.9%
same,inhibition (INH),Staphylococcus aureus [10],0.1%
same,inhibition at 0.015 µg/mL,[11],0.5%
same,inhibition at 0.06 µg/mL,[12],99.3%
same,inhibition at 2 µg/mL,[13],100%
same,MIC50,Staphylococcus aureus [14],0.06 µg/mL
same,MIC90,Staphylococcus aureus [14],0.12 µg/mL
same,inhibition at 8 µg/mL,Enterococcus faecalis [15],1.9%
same,inhibition (INH),[16],0%
same,MIC50,Staphylococcus aureus [17],0.06 µg/mL
same,MIC90,Staphylococcus aureus [17],0.12 µg/mL
same,inhibition (INH),Enterococcus faecium [18],33.7%
same,inhibition at 1 µg/mL,Staphylococcus aureus [19],98.7%
same,inhibition at […],Staphylococcus aureus [20]; Staphylococcus aureus,98.5%
same,inhibition at 0.015 µg/mL,Enterococcus faecalis [21],57.7%
same,inhibition at […],Enterococcus faecium [22],38%
same,inhibition at […],[23],91.2%
same,inhibition at 2 µg/mL,[24],100%
same,inhibition at 0.015 µg/mL,[25],77.6%
COc1cc(Cc2cnc(N)nc2N)cc(OC)c1OC [TRIMETHOPRIM],inhibition at 32 µg/mL,[26],100%
same,inhibition at 0.06 µg/mL,Enterococcus faecium [1],30.4%
same,Activity,Staphylococcus aureus [3],0.3%
same,Activity,Staphylococcus aureus [27],92.9%
same,inhibition at 32 µg/mL,Enterococcus faecium [28],55.1%
same,inhibition at 0.5 µg/mL,[4],98.5%
same,inhibition at 2 µg/mL,Enterococcus faecalis [5],67.7%
same,MIC50,Enterococcus faecalis [6],0.25 µg/mL
same,MIC90,Enterococcus faecalis [6],> 64 µg/mL
same,inhibition at 0.06 µg/mL,Staphylococcus aureus [7],< 0.1%
same,inhibition at 16 µg/mL,Staphylococcus aureus [29],93.6%
same,inhibition at 32 µg/mL,Enterococcus faecalis [30],71%
same,inhibition at 32 µg/mL,Staphylococcus aureus [31],94.1%
same,inhibition at 64 µg/mL,[32],100%
same,inhibition at 0.5 µg/mL,Staphylococcus aureus [9],47.7%
same,Activity,Staphylococcus aureus [33],98.7%
same,inhibition at 16 µg/mL,Enterococcus faecium [34],47.2%
same,inhibition at 0.06 µg/mL,[12],8.6%
same,inhibition at 2 µg/mL,[13],89.2%
same,MIC50,Staphylococcus aureus [14],1 µg/mL
same,MIC90,Staphylococcus aureus [14],1 µg/mL
same,inhibition at 32 µg/mL,Staphylococcus aureus [35],98.7%
same,inhibition at 64 µg/mL,Enterococcus faecalis [36],72.9%
same,inhibition at 16 µg/mL,Enterococcus faecalis [37],70.6%
same,inhibition at 16 µg/mL,[38],100%
same,inhibition at 8 µg/mL,Enterococcus faecalis [15],70.6%
same,inhibition at 64 µg/mL,Staphylococcus aureus [39],98.7%
same,MIC50,Staphylococcus aureus [17],1 µg/mL
same,MIC90,Staphylococcus aureus [17],2 µg/mL
same,inhibition at 1 µg/mL,Staphylococcus aureus [19],90.2%
same,Activity,Staphylococcus aureus [20],2.4%
same,inhibition at 32 µg/mL,[40],100%
same,inhibition at 64 µg/mL,[41],100%
same,Activity,Staphylococcus aureus [42],7.1%
same,inhibition at 16 µg/mL,Staphylococcus aureus [43],98.7%
same,inhibition at […],Enterococcus faecium [22],36%
same,inhibition at […],[23],0.5%
same,inhibition at 64 µg/mL,Enterococcus faecium [44],60.7%
same,Activity,Staphylococcus aureus [45],1.3%
same,inhibition at 2 µg/mL,[24],100%
